One data set relates to LLC-MK2. Nature of the data set: Cytotoxicity against rhesus monkey LLC-MK2 cells at 9 uM after 3 days by MTT assay. The note with it: llc-mk2, 72 h. The data set is classed as cell-based, Macaca mulatta. The gist of the method: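 Serial peptide dilutions in hMPV infection medium applied to LLC-MK2 cells for 3 days. MTT (1 mg/ml) added for 2 h at 37°C, dye solubilized in acidic isopropanol, absorbance read at 570. Absorbance below that of control cells taken as cytotoxicity.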

In another data set the test system is Human metapneumovirus. Nature of the data set: Antiviral activity against hMPV C-85473 infected in rhesus monkey LLC-MK2 cells after 3 days by RT-PCR. The note with it: C-85473, LLC-MK2, 72 h. The data set is classed as functional, organism-based. The gist of the method: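 Twofold serial dilutions of peptide mixed with 107 TCID50 virus in infection medium (Opti-MEM with 2 µg/ml trypsin) and added to LLC-MK2 cells. After 2 h, medium replaced with fresh medium containing the same peptide dilutions. Supernatants collected on day 3 and N gene quantified by real-time RT-PCR (TaqMan). IC50 from triplicate experiments.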

For data set [1], the species on record is Mus musculus. Description: Effect on pulmonary inflammation in BALB/c mouse lung assessed as change in peribronchiolar inflammation after 5 days by histopathological analysis. It is filed as functional, organism-based. The method, boiled down:
(§1)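 Female BALB/c mice, 4-6 weeks old, received intranasal hMPV C-85473 (2 x 106 TCID50/ml, 70 µl) or PBS, with or without 7 µM synthetic peptide by the same route. Six lungs/group taken on day 5, fixed in 10% buffered formalin, paraffin-embedded, cut at 5 µm, stained with H&E. Each inflammation type scored on a 0-4 scale.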

The species named for data set [2] is Mus musculus. Description: Effect on airway obstruction in hMPV infected BALB/c mouse assessed as decrease in enhanced pause treated simultaneously with viral challenge.
For data set [3], the species on record is Mus musculus. Nature of the data set: Effect on pulmonary inflammation in BALB/c mouse lung assessed as change in perivascular inflammation after 5 days by histopathological analysis. It is filed as functional, organism-based. The method, boiled down:
as §1

Calls of active or inactive are those of the source. The rule behind the calls is not given here. Where a SMILES comes first, the peptide text is derived from it.

As for `CC[C@H](C)[C@H](NC(=O)[C@H](CCCNC(=N)N)NC(=O)[C@H](CC(N)=O)NC(=O)[C@H](CO)NC(=O)[C@H](CCC(N)=O)NC(=O)[C@H](CC(=O)O)NC(=O)[C@@H](NC(=O)[C@H](CC(C)C)NC(=O)[C@H](C)NC(=O)[C@H](CCC(N)=O)NC(=O)[C@H](CO)NC(=O)[C@H](CC(N)=O)NC(=O)[C@H](CCC(=O)O)NC(=O)[C@@H](NC(=O)[C@H](CO)NC(=O)[C@H](CCC(=O)O)NC(=O)[C@H](Cc1ccccc1)NC(=O)[C@@H](NC(=O)[C@H](CCC(N)=O)NC(=O)[C@H](CC(=O)O)NC(=O)[C@H](CC(C)C)NC(=O)[C@H](C)NC(=O)[C@@H](NC(=O)[C@H](CC(N)=O)NC(=O)[C@H](Cc1ccccc1)NC(=O)[C@H](CCC(N)=O)NC(=O)[C@H](CC(=O)O)NC(=O)[C@H](CCC(=O)O)NC(=O)[C@@H]1CCCN1)C(C)C)C(C)C)[C@@H](C)CC)C(C)C)C(=O)N[C@@H](CC(C)C)C(=O)N[C@@H](CO)C(=O)N[C@@H](CO)C(=O)N[C@@H](C)C(=O)N[C@@H](CCC(=O)O)C(=O)N[C@@H](CCCCN)C(=O)NCC(=O)N[C@@H](CC(N)=O)C(=O)N[C@H](C(=O)NCC(=O)O)[C@@H](C)O` (H-PEDQFNVALDQVFESIENSQALVDQSNRILSSAEKGNTG-OH), the Activity result with LLC-MK2 is recorded as “Not Active”. The molecule also showed an IC50 in the data set on Human metapneumovirus of 3.31 µM.
Take `CC[C@H](C)[C@H](NC(=O)[C@H](C)NC(=O)[C@@H](NC(=O)[C@@H](NC(=O)[C@H](CCC(=O)O)NC(=O)[C@H](CO)NC(=O)[C@H](CCC(=O)O)NC(=O)[C@@H](N)CC(C)C)C(C)C)[C@@H](C)O)C(=O)N[C@@H](CCCCN)C(=O)N[C@@H](CC(N)=O)C(=O)N[C@@H](C)C(=O)N[C@@H](CC(C)C)C(=O)N[C@@H](CCCCN)C(=O)N[C@@H](CCCCN)C(=O)N[C@H](C(=O)N[C@@H](CC(N)=O)C(=O)N[C@@H](CCC(=O)O)C(=O)N[C@@H](C)C(=O)N[C@H](C(=O)N[C@@H](CO)C(=O)N[C@H](C(=O)N[C@@H](CC(C)C)C(=O)NCC(=O)N[C@@H](CC(N)=O)C(=O)NCC(=O)N[C@H](C(=O)N[C@@H](CCCNC(=N)N)C(=O)N[C@H](C(=O)N[C@@H](CC(C)C)C(=O)N[C@@H](C)C(=O)N[C@H](C(=O)N[C@@H](C)C(=O)N[C@H](C(=O)N[C@@H](CCCNC(=N)N)C(=O)N[C@@H](CCC(=O)O)C(=O)O)C(C)C)[C@@H](C)O)C(C)C)C(C)C)[C@@H](C)O)C(C)C)[C@@H](C)O` (H-LESEVTAIKNALKKTNEAVSTLGNGVRVLATAVRE-OH): the Activity result in the data set with LLC-MK2 is listed as “Not Active”. The molecule further came in with an IC50 in the data set with Human metapneumovirus of 3.24 µM.
Take `CC[C@H](C)[C@H](NC(=O)[C@H](CCCNC(=N)N)NC(=O)[C@H](CC(N)=O)NC(=O)[C@H](CO)NC(=O)[C@H](CCC(N)=O)NC(=O)[C@H](CC(=O)O)NC(=O)[C@@H](NC(=O)[C@H](CC(C)C)NC(=O)[C@H](C)NC(=O)[C@H](CCC(N)=O)NC(=O)[C@H](CO)NC(=O)[C@H](CC(N)=O)NC(=O)[C@H](CCC(=O)O)NC(=O)[C@@H](NC(=O)[C@H](CO)NC(=O)[C@H](CCC(=O)O)NC(=O)[C@H](Cc1ccccc1)NC(=O)[C@@H](NC(=O)[C@H](CCC(N)=O)NC(=O)[C@H](CC(=O)O)NC(=O)[C@H](CC(C)C)NC(=O)[C@H](C)NC(=O)[C@@H](NC(=O)[C@@H](N)CC(N)=O)C(C)C)C(C)C)[C@@H](C)CC)C(C)C)C(=O)N[C@@H](CC(C)C)C(=O)N[C@@H](CO)C(=O)N[C@@H](CO)C(=O)N[C@@H](C)C(=O)O` (H-NVALDQVFESIENSQALVDQSNRILSSA-OH): the outcome in the data set listed under Mus musculus [1], in the data set filed under Mus musculus [2] and in the data set filed under Mus musculus [3] was inactive. In addition, the Activity result in the data set with LLC-MK2 is “Not Active”. Moreover, the IC50 with Human metapneumovirus was > 9 µM.
In the case of `CC[C@H](C)[C@H](NC(=O)[C@H](CCCNC(=N)N)NC(=O)[C@H](CC(N)=O)NC(=O)[C@H](CO)NC(=O)[C@H](CCC(N)=O)NC(=O)[C@H](CC(=O)O)NC(=O)[C@@H](NC(=O)[C@H](CC(C)C)NC(=O)[C@H](C)NC(=O)[C@H](CCC(N)=O)NC(=O)[C@H](CO)NC(=O)[C@H](CC(N)=O)NC(=O)[C@H](CCC(=O)O)NC(=O)[C@@H](NC(=O)[C@H](CO)NC(=O)[C@H](CCC(=O)O)NC(=O)[C@H](Cc1ccccc1)NC(=O)[C@@H](NC(=O)[C@H](CCC(N)=O)NC(=O)[C@H](CC(=O)O)NC(=O)[C@H](CC(C)C)NC(=O)[C@H](C)NC(=O)[C@@H](NC(=O)[C@H](CC(N)=O)NC(=O)[C@@H](N)Cc1ccccc1)C(C)C)C(C)C)[C@@H](C)CC)C(C)C)C(=O)N[C@@H](CC(C)C)C(=O)N[C@@H](CO)C(=O)N[C@@H](CO)C(=O)N[C@@H](C)C(=O)N[C@@H](CCC(=O)O)C(=O)N[C@@H](CCCCN)C(=O)NCC(=O)N[C@@H](CC(N)=O)C(=O)O` (H-FNVALDQVFESIENSQALVDQSNRILSSAEKGN-OH), the Activity entry with LLC-MK2 is “Not Active”. For the same molecule, the IC50 in the data set on Human metapneumovirus was > 9 µM.
Consider `CC[C@H](C)[C@H](NC(=O)[C@H](CCCNC(=N)N)NC(=O)[C@H](CC(N)=O)NC(=O)[C@H](CO)NC(=O)[C@H](CCC(N)=O)NC(=O)[C@H](CC(=O)O)NC(=O)[C@@H](NC(=O)[C@H](CC(C)C)NC(=O)[C@H](C)NC(=O)[C@H](CCC(N)=O)NC(=O)[C@H](CO)NC(=O)[C@H](CC(N)=O)NC(=O)[C@H](CCC(=O)O)NC(=O)[C@@H](NC(=O)[C@H](CO)NC(=O)[C@H](CCC(=O)O)NC(=O)[C@H](Cc1ccccc1)NC(=O)[C@@H](NC(=O)[C@H](CCC(N)=O)NC(=O)[C@H](CC(=O)O)NC(=O)[C@H](CC(C)C)NC(=O)[C@H](C)NC(=O)[C@@H](NC(=O)[C@H](CC(N)=O)NC(=O)[C@@H](N)Cc1ccccc1)C(C)C)C(C)C)[C@@H](C)CC)C(C)C)C(=O)N[C@@H](CC(C)C)C(=O)N[C@@H](CO)C(=O)N[C@@H](CO)C(=O)N[C@@H](C)C(=O)N[C@@H](CCC(=O)O)C(=O)N[C@@H](CCCCN)C(=O)NCC(=O)N[C@@H](CC(N)=O)C(=O)N[C@H](C(=O)NCC(=O)O)[C@@H](C)O` (H-FNVALDQVFESIENSQALVDQSNRILSSAEKGNTG-OH), for which, in the data set on LLC-MK2, the Activity result is recorded as “Not Active”. This molecule also gave an IC50 with Human metapneumovirus of 1.52 µM.
As for `CC[C@H](C)[C@H](NC(=O)[C@H](CCCNC(=N)N)NC(=O)[C@H](CC(N)=O)NC(=O)[C@H](CO)NC(=O)[C@H](CCC(N)=O)NC(=O)[C@H](CC(=O)O)NC(=O)[C@@H](NC(=O)[C@H](CC(C)C)NC(=O)[C@H](C)NC(=O)[C@H](CCC(N)=O)NC(=O)[C@H](CO)NC(=O)[C@H](CC(N)=O)NC(=O)[C@H](CCC(=O)O)NC(=O)[C@@H](NC(=O)[C@H](CO)NC(=O)[C@H](CCC(=O)O)NC(=O)[C@H](Cc1ccccc1)NC(=O)[C@@H](NC(=O)[C@H](CCC(N)=O)NC(=O)[C@H](CC(=O)O)NC(=O)[C@H](CC(C)C)NC(=O)[C@H](C)NC(=O)[C@@H](NC(=O)[C@H](CC(N)=O)NC(=O)[C@@H](N)Cc1ccccc1)C(C)C)C(C)C)[C@@H](C)CC)C(C)C)C(=O)N[C@@H](CC(C)C)C(=O)N[C@@H](CO)C(=O)N[C@@H](CO)C(=O)N[C@@H](C)C(=O)N[C@@H](CCC(=O)O)C(=O)O` (H-FNVALDQVFESIENSQALVDQSNRILSSAE-OH), in the data set with LLC-MK2, the Activity entry is listed as “Not Active”. Further, in the data set with Human metapneumovirus, the IC50 was > 9 µM.

The values are drawn from ChEMBL document CHEMBL1151460, “Identification and evaluation of a highly effective fusion inhibitor for human metapneumovirus” (Antimicrob Agents Chemother, 2008).
